System: Rattus norvegicus
Test: Antihypertensive effect after 1 mg/kg (po) administration in conscious spontaneously hypertensive rat (over a time period of 0-210 minutes).
Type: functional
Summary of the method: (§1)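 Male Okamoto-strain SHR (280-330 g, blood pressure >180 mmHg), conscious and unrestrained, given 1 mg/kg orally as a screening dose. Mean arterial pressure was recorded directly and continuously via an aortic catheter from 1 h before to 3.5 h after dosing. The effect is the mean of the maximum individual changes over 3.5 h; N ≥ 3.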

Row | Structure (SMILES) | Max fall in blood pressure [mmHg]
1 | CC1(C)Oc2ccc(C#N)cc2C(n2ccc(=O)nc2)[C@@H]1O (some centres not stated) | 18
2 | O=c1ccccn1C1=CC2(CCCCC2)Oc2ccc([N+](=O)[O-])cc21 | 22
3 | CC1(C)C=C(n2ncccc2=O)c2cc(C#N)ccc2O1 | 23
4 | CC(=O)c1ccc2c(c1)[C@@H](n1ccccc1=O)[C@H](O)C(C)(C)O2 | 38
5 | CC(=O)Nc1cccn([C@@H]2c3cc(C#N)ccc3OC(C)(C)[C@H]2O)c1=O | 22
6 | CC1(C)C=C(n2ccc(=O)[nH]c2=O)c2cc(C#N)ccc2O1 | 23
7 | CC1(C)Oc2ccc(C#N)cc2C(n2ccc(=O)cc2)[C@@H]1O (some centres not stated) | 21
8 | CC1(C)C=C(n2cc(Cl)ccc2=O)c2cc(C#N)ccc2O1 | 23
9 | CC1(C)Oc2ccc(C#N)cc2[C@@H](n2cccc(C(=O)O)c2=O)[C@@H]1O | 24
10 | COC1=C(n2ccccc2=O)c2cc(C#N)ccc2OC1(C)C | 22
11 | CC1(C)Oc2ccc(C#N)cc2[C@@H](n2cc(Cl)ccc2=O)[C@@H]1O | 37
12 | CC(=O)OC1=C(n2ccccc2=O)c2cc(C#N)ccc2OC1(C)C | 21
13 | CCOC(=O)c1ccc(=O)n(C2c3cc(C#N)ccc3OC(C)(C)[C@H]2O)n1 (some centres not stated) | 24
14 | CC1(C)C=C(n2cc([N+](=O)[O-])ccc2=O)c2cc(C#N)ccc2O1 | 27
15 | CC1(C)Oc2ccc(C#N)cc2C(n2ncc3ccccc3c2=O)[C@@H]1O (some centres not stated) | 38
16 | CC1(C)Oc2ccc(C#N)cc2[C@@H](n2cc([N+](=O)[O-])ccc2=O)[C@@H]1O | 23
17 | CC1(C)C=C(n2ccccc2=O)c2cc(C=O)ccc2O1 | 35

Row | Structure (SMILES) | Max fall in blood pressure [mmHg]
18 | CC1(C)Oc2ccc(C#N)cc2[C@@H](n2cc(N)ccc2=O)[C@@H]1O | 34
19 | CC1(C)C=C(n2ccccc2=O)c2cc(C(=N)S)ccc2O1 | 23
20 | CC1(C)Oc2ccc(/N=C/c3ccc([N+](=O)[O-])cc3)cc2C(N2CCCC2=O)[C@@H]1O (some centres not stated) | 26
21 | CC1(C)Oc2ccc(C#N)cc2[C@H](n2ccccc2=O)[C@@H]1O | 26
22 | CC1(C)Oc2ccc(C#N)cc2C(N2CCCCS2(=O)=O)[C@@H]1O (some centres not stated) | 30
23 | COC(=O)c1ccc2c(c1)[C@@H](n1ccccc1=O)[C@H](O)C(C)(C)O2 | 49
24 | N#Cc1ccc2c(c1)C(n1ccccc1=O)=CC1(CCCC1)O2 | 26
25 | CC1(C)Oc2ccc(C#N)cc2C(n2cccnc2=O)[C@@H]1O (some centres not stated) | 20
26 | CC1(C)C=C(N2CCCCS2(=O)=O)c2cc(C#N)ccc2O1 | 25
27 | CC1(C)Oc2ccc(C#N)cc2C(n2ccccc2=O)C1=O (configuration not stated) | 20
28 | CC1(C)Oc2ccc(-c3ccncc3)cc2[C@@H](n2ccccc2=O)[C@@H]1O | 24
29 | CC1(C)C=C(n2ccc(=O)cc2)c2cc(C#N)ccc2O1 | 48
30 | CC1(C)Oc2ccc(C(=N)S)cc2C(N2CCCC2=O)[C@@H]1O (some centres not stated) | 22
31 | CC1(C)Oc2ccc(C#N)cc2C(n2cnccc2=O)[C@@H]1O (some centres not stated) | 19
32 | CC1(C)Oc2ccc(/C=C/C#N)cc2[C@@H](n2ccccc2=O)[C@@H]1O | 25
33 | CC1(C)Oc2ccc(-c3ccncc3)cc2C(N2CCCC2=O)[C@@H]1O (some centres not stated) | 20
34 | CC1(C)Oc2ccc(C#N)cc2C(n2ccc3ccccc3c2=O)[C@@H]1O (some centres not stated) | 24

System: Rattus norvegicus
Test: Antihypertensive effect after 1 mg/kg (po) administration in conscious spontaneously hypertensive rat (over a time period of 0-210 min).
Type: functional, organism-based
Set-up: dose 1 mg/kg
Summary of the method: as §1

Row | Structure (SMILES) | Max fall in blood pressure
35 | Cc1csc(-c2ccc3c(c2)C(N2CCCC2=O)[C@H](O)C(C)(C)O3)n1 (some centres not stated) | Not significant
36 | CC(=O)Nc1ccc(=O)n([C@@H]2c3cc(C#N)ccc3OC(C)(C)[C@H]2O)c1 | Not significant
37 | COc1cccn([C@@H]2c3cc(C#N)ccc3OC(C)(C)[C@H]2O)c1=O | Not significant
38 | CN(C)c1cccn([C@@H]2c3cc(C#N)ccc3OC(C)(C)[C@H]2O)c1=O | Not significant
39 | CC1(C)Oc2ccc(C#N)cc2C(n2cc(Cl)c(=O)c(Cl)c2)[C@@H]1O (some centres not stated) | Not significant
40 | CC1(C)C=C(n2cc(Cl)c(=O)c(Cl)c2)c2cc(C#N)ccc2O1 | Not significant
41 | CC1(C)Oc2ccc(-c3nn[nH]n3)cc2C(N2CCCC2=O)[C@@H]1O (some centres not stated) | Not significant
42 | CC1(C)CC(n2ccc(=O)cc2)c2cc(C#N)ccc2O1 (configuration not stated) | Not significant
43 | CCOc1ccn([C@@H]2c3cc(C#N)ccc3OC(C)(C)[C@H]2O)c(=O)c1 | Not significant
44 | CC1(C)Oc2ccc(C3=NCCN3)cc2C(N2CCCC2=O)[C@@H]1O (some centres not stated) | Not significant
45 | CC1(C)Oc2ccc(C(N)=O)cc2[C@]2(n3ccccc3=O)O[C@H]12 | Not significant
46 | CC(=O)Nc1ccc(=O)n(C2=CC(C)(C)Oc3ccc(C#N)cc32)c1 | Not significant
47 | CC1(C)Oc2ccc(C#N)cc2[C@@H](N2CCCCC2=N)[C@@H]1O | Not significant
48 | CC1(C)Oc2ccc(C(=N)S)cc2[C@@H](n2ccccc2=O)[C@@H]1O | Not significant
49 | CC1(C)Oc2ccc(/C=C/c3ccc(C#N)cc3)cc2[C@@H](n2ccccc2=O)[C@@H]1O | Not significant
50 | N#Cc1ccc2c(c1)[C@@H](n1ccccc1=O)[C@H](O)C1(CCCCC1)O2 | Not significant
51 | COC(=O)c1ccc2c(c1)C(n1ccccc1=O)C(=O)C(C)(C)O2 (configuration not stated) | Not significant
52 | CC1(C)Oc2ccc(C#N)cc2C(N2CCC(=O)CC2)[C@@H]1O (some centres not stated) | Not significant
53 | CC1(C)C=C(n2ccc(OCc3ccccc3)cc2=O)c2cc(C#N)ccc2O1 | Not significant
54 | CC1(C)Oc2ccc([N+](=O)[O-])cc2[C@@H](N2CCCC2=N)[C@@H]1O | Not significant
55 | CC1(C)Oc2ccc(C#N)cc2[C@@H](n2cccc([N+](=O)[O-])c2=O)[C@@H]1O | Not significant
56 | CC1(C)Oc2ccc(C#N)cc2[C@@H](n2ccc(OCc3ccccc3)cc2=O)[C@@H]1O | Not significant

Row | Structure (SMILES) | Max fall in blood pressure
57 | CCOC(=O)c1ccc2c(c1)[C@@H](n1ccccc1=O)[C@H](O)C(C)(C)O2 | Not significant
58 | CC1(C)Oc2ccc(Br)cc2[C@@H](n2ccccc2=O)[C@@H]1O | Not significant
59 | Cc1coc(-c2ccc3c(c2)C(N2CCCC2=O)[C@H](O)C(C)(C)O3)n1 (some centres not stated) | Not significant
60 | CC1(C)Oc2ccc(C#N)cc2[C@@H](N2CCC/C2=N\C(=O)c2ccncc2)[C@@H]1O | Not significant
61 | Cc1csc(Nc2ccc3c(c2)C(N2CCCC2=O)[C@H](O)C(C)(C)O3)n1 (some centres not stated) | Not significant
62 | O=c1ccccn1[C@@H]1c2cc([N+](=O)[O-])ccc2OC2(CCCC2)[C@H]1O | Not significant
63 | CC1(C)C=C(n2ccc3ccccc3c2=O)c2cc(C#N)ccc2O1 | Not significant
64 | O=c1ccccn1C1=CC2(CCCC2)Oc2ccc([N+](=O)[O-])cc21 | Not significant
65 | O=c1ccccn1[C@@H]1c2cc([N+](=O)[O-])ccc2OC2(CCCCC2)[C@H]1O | Not significant
66 | N#Cc1ccc2c(c1)C(n1ccccc1=O)=CC1(CCCCC1)O2 | Not significant
67 | CC1(C)C=C(n2ccccc2=O)c2cc(-c3ccncc3)ccc2O1 | Not significant
68 | CC1(C)C=C(n2cc(Cl)cc(Cl)c2=O)c2cc(C#N)ccc2O1 | Not significant
69 | CC1(C)Oc2ccc(C#N)cc2[C@@H](n2cc(Br)cc(Br)c2=O)[C@@H]1O | Not significant
70 | CC1(C)Oc2ccc(/N=C/c3ccc(C#N)cc3)cc2C(N2CCCC2=O)[C@@H]1O (some centres not stated) | Not significant
71 | CC1(C)Oc2ccc(C#N)cc2[C@@H](n2cc(C(=O)O)ccc2=O)[C@@H]1O | Not significant
72 | CC1(C)Oc2ccc(NC(=N)S)cc2C(N2CCCC2=O)[C@@H]1O (some centres not stated) | Not significant
73 | CC1(C)C=C(n2cc(Br)cc(Br)c2=O)c2cc(C#N)ccc2O1 | Not significant
74 | CC1(C)Oc2ccc(-c3nc4ccc[nH]c-4n3)cc2C(N2CCCC2=O)[C@@H]1O (some centres not stated) | Not significant
75 | CC(=O)Oc1cccn([C@@H]2c3cc(C#N)ccc3OC(C)(C)[C@H]2O)c1=O | Not significant
76 | CC1(C)Oc2ccc(-c3nc4cc[nH]cc-4n3)cc2C(N2CCCC2=O)[C@@H]1O (some centres not stated) | Not significant
77 | CC1(C)Oc2ccc(-c3nc4ccccc4[nH]3)cc2C(N2CCCC2=O)[C@@H]1O (some centres not stated) | Not significant

— ChEMBL document CHEMBL1125037, “Synthesis and antihypertensive activity of 4-(1,2-dihydro-2-oxo-1-pyridyl)-2H-1-benzopyrans and related compounds, new potassium channel activators” (1990)
